The data set in a line: Toxicity liver stage against HepG2, at 10uM. The data set is classed as cell-based. Also noted: test concentration 10 uM, cell line HepG2-A16-CD81EGFP. Particulars: human, HepG2-A16-CD81EGFP cells; read-out: INHIBITION
The method in brief:
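Uninfected HepG2-A16-CD81EGFP cells, 3 × 10^3 per well, 1536-well, plated on prespotted compound at 10 μM final, parasite-free screening media added to match infected plates; puromycin 10 μM positive, DMSO 0.5% negative; run in parallel with 48 h PbLuc assay at 37 °C, 5% CO2; viability by CellTiter-Glo luminescence, normalized to controls.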

For 97 molecules, cytotoxicity results are on record in ChEMBL document CHEMBL4513216, “Probing the Open Global Health Chemical Diversity Library for Multistage-Active Starting Points for Next-Generation Antimalarials” (ACS Infect Dis, 2020).

Take `Cc1ccc(CN2CC[C@]3(C[C@H](OCc4ccccn4)CO3)C2)o1`: the cytotoxicity at 10 µM is -0.617%.

`CC(=O)N1CCO[C@@H]2CN(S(=O)(=O)c3ccc(F)cc3)CC[C@@H]2C1`: the cytotoxicity at 10 µM was determined as 13.7%.

For `O=C(COCc1ccccc1)Nc1ccccn1`, the cytotoxicity at 10 µM was -27.7%.

Consider `Cc1ccc(CNc2cc(N3CCCC3CO)ncn2)s1` (configuration not stated), for which the cytotoxicity at 10 µM is -2.9%.

For the molecule `CCOCc1cnc2n1CCN(C(=O)Cc1ccccn1)C2C` (configuration not stated), the cytotoxicity at 10 µM was 8.04%.

`CCOC(=O)N1CCN(C(=O)CCn2cccc2)CC1`: the cytotoxicity at 10 µM turned out to be 5.62%.

On to `CN(c1cccc2ccccc12)S(=O)(=O)c1cc(C(=O)O)cs1`, for which the cytotoxicity at 10 µM was -2.88%.

As for `CC(C)Oc1ccccc1CNC(=O)N(C)C(C)CS(C)(=O)=O` (configuration not stated), the cytotoxicity at 10 µM is -48.4%.

For the molecule `O=C(CSc1ccccc1Cl)NS(=O)(=O)c1ccc2c(c1)OCCO2`, the cytotoxicity at 10 µM is -10.7%.

Regarding `CN(Cc1n[nH]c2c1CCCC2)C(=O)c1cccc(CCC(C)(C)O)c1`, the cytotoxicity at 10 µM is -3.87%.

`CCCc1nc(N2CCCC3(CCNC3)C2)c2cnn(C)c2n1` (configuration not stated): the cytotoxicity at 10 µM is -47.8%.

For `O=C(Nc1ncn(CC(=O)N2CCCCCC2)n1)C1CCCO1` (configuration not stated), the cytotoxicity at 10 µM was -4.56%.

For the molecule `O=C(NCCCc1nnc2ccccn12)c1ccccc1C1CCNC1` (configuration not stated), the cytotoxicity at 10 µM was -2.51%.

`CCNc1ncc(C(=O)N2CCOC(CCCC(C)C)C2)cn1` (configuration not stated): the cytotoxicity at 10 µM was found to be 10.3%.

Consider `O=C(CCn1cncn1)NCC(c1ccco1)N1CCCC1` (configuration not stated), for which the cytotoxicity at 10 µM is -3.62%.

Turning to `c1coc(CN2CCO[C@H]3[C@H](OCC4CCCC4)CC[C@@H]32)c1`, the cytotoxicity at 10 µM worked out at 19.7%.

For `CCSCC(C)NCc1ccccc1-n1ccnc1` (configuration not stated), the cytotoxicity at 10 µM turned out to be 11.7%.

On to `CC(C)c1nnc2n1CCN(C(=O)c1ccc(OCC3CC3)cc1)C2`, for which the cytotoxicity at 10 µM is -6.14%.

On to `CN(CC(=O)N1CCCCC1c1nccs1)C1CC1` (configuration not stated), for which the cytotoxicity at 10 µM was 10.2%.

On to `Nc1nc2c(c(NCc3ccncc3)n1)CCCC2`, for which the cytotoxicity at 10 µM is 4.56%.

For the molecule `CC1N(c2cnn(C)c2)C(=O)COC12CCN(Cc1ccoc1)CC2` (configuration not stated), the cytotoxicity at 10 µM stood at 0.997%.

As to `Cn1nnnc1SCCNC(=O)C1CCN(C(=O)C2CCCC2)CC1`, the cytotoxicity at 10 µM was -11.8%.

In the case of `Cn1c(N)nnc1SC1CCCN(c2ccccc2F)C1=O` (configuration not stated), the cytotoxicity at 10 µM is -7.29%.

With `CCn1cnnc1CNC(=O)N(C)Cc1ccc2c(c1)OCCO2`, the cytotoxicity at 10 µM was -1.96%.

`COc1ccc(CNC(=O)c2ccc(=O)n(C)c2)cc1C`: the cytotoxicity at 10 µM is 2.31%.

As to `CN(CCN1CCCCC1)C(=O)c1cc(CN2CCOCC2)on1`, the cytotoxicity at 10 µM was -22.7%.

As to `Cc1noc(C)c1-c1n[nH]c2c1CN(S(=O)(=O)c1cccs1)CC2`, the cytotoxicity at 10 µM is -12.1%.

For the molecule `COCCN(CCOC)S(=O)(=O)N(C)Cc1ccncc1`, the cytotoxicity at 10 µM is 8.07%.

For the molecule `Cc1nc2c(c(=O)[nH]1)CN(C(=O)CCC1CCCN(C)C1)C2` (configuration not stated), the cytotoxicity at 10 µM was -7.76%.

Take `Cc1ccccc1-c1cc(CC2(C(=O)O)CCOCC2)on1`: the cytotoxicity at 10 µM is -14.1%.

For the molecule `Fc1cccc(-c2nc(CN3CCOC(Cn4cncn4)C3)co2)c1` (configuration not stated), the cytotoxicity at 10 µM is -11.4%.

In the case of `CC(c1nncn1C)n1cc(-c2cc(CN3CCCC3)cs2)nn1` (configuration not stated), the cytotoxicity at 10 µM amounted to 2.04%.

Take `O=C(NCc1ccco1)N1CCN(Cc2ccc3c(c2)CCO3)CC1`: the cytotoxicity at 10 µM is -2.83%.

Turning to `CC(c1nc(C2CC2)no1)N1CCN(CCS(C)(=O)=O)CC1` (configuration not stated), the cytotoxicity at 10 µM came out at 7.41%.

In the case of `CS(=O)(=O)Cc1nc(CNc2ccc(F)c(F)c2)cs1`, the cytotoxicity at 10 µM was -6.92%.

Consider `Cc1ccc(-c2ncc(C(=O)N3CCC[C@H](N)C3)c(O)n2)cc1`, for which the cytotoxicity at 10 µM is -7.14%.

Consider `COc1c(C)cnc(CN(C)C2CCCCC2)c1C`, for which the cytotoxicity at 10 µM worked out at 20.5%.

As for `CC(C)(C)C(=O)NS(=O)(=O)c1ccc(C#N)cc1C(F)(F)F`, the cytotoxicity at 10 µM was -7.52%.

Consider `O=C1N(Cc2cccc(F)c2F)CCCC1(O)CNCc1ccccc1` (configuration not stated), for which the cytotoxicity at 10 µM was -9.45%.

In the case of `Cc1nccc(C(=O)N2CCOC(c3nc(C(C)C)n[nH]3)C2)n1` (configuration not stated), the cytotoxicity at 10 µM is -15.7%.

As for `Cc1cccc(=O)n1CCC(=O)N1CC[C@@](O)(C2CCC2)[C@H](C)C1`, the cytotoxicity at 10 µM worked out at 5.8%.

For `OCCn1nccc1C1CCN(Cc2nc(C3CC3)no2)CC1`, the cytotoxicity at 10 µM is -11.7%.

As to `CNc1cncc(C2CCCN2C(=O)Cn2ccnc2C)n1` (configuration not stated), the cytotoxicity at 10 µM was -4.31%.

`O=C(Nc1ccc2c(c1)OCO2)N1CCN(CCn2cccn2)CC1`: the cytotoxicity at 10 µM is 0.741%.

For `CC(=O)N1CC2(CCN(C(=O)c3cccc4[nH]ccc34)CC2)C1`, the cytotoxicity at 10 µM was -138%.

For the molecule `CCCc1nn(C2CCN(C3CC3)C2=O)c(=O)o1` (configuration not stated), the cytotoxicity at 10 µM was -13.7%.

As to `Cc1ncoc1C(=O)N1CCOC(CCCC(C)C)C1` (configuration not stated), the cytotoxicity at 10 µM was 8.29%.

Turning to `CCN(CC)Cc1ccc(C(=O)N2CCCC2Cn2cccn2)o1` (configuration not stated), the cytotoxicity at 10 µM was -10.5%.

Turning to `Cc1ccc(CNC2(Cc3cc(CC(C)C)on3)COC2)o1`, the cytotoxicity at 10 µM was -2.07%.

Regarding `COc1cc(CN2CC[C@H](NC(C)=O)[C@@H](O)CC2)ccc1F`, the cytotoxicity at 10 µM was -9.19%.

`CCc1nnc2n1CCN(Cc1nc(-c3ccoc3)no1)C2`: the cytotoxicity at 10 µM was -4.1%.

For `CC(=O)N1CCOC[C@H](OCC(=O)N(C)C)C1`, the cytotoxicity at 10 µM is -1.13%.

`CC(C)S(=O)(=O)C(C)C(=O)Nc1ccc2oc(C3CC3)nc2c1` (configuration not stated): the cytotoxicity at 10 µM came out at 1.77%.

Consider `Cc1cc(C)n(CC2CN(c3nnc(C)c(C)c3C#N)CCO2)n1` (configuration not stated), for which the cytotoxicity at 10 µM is -18.2%.

On to `CC(=O)N1CCCC1c1ccnc(Nc2cncnc2)n1` (configuration not stated), for which the cytotoxicity at 10 µM was -25.6%.

Take `CCn1c(C2CCNCC2)nn(Cc2ccc(C(=O)NC)o2)c1=O`: the cytotoxicity at 10 µM came out at 6.8%.

In the case of `Cc1ccsc1CNC1CCCN(Cc2noc(C3CC3)n2)C1` (configuration not stated), the cytotoxicity at 10 µM was -4.98%.

Take `COCc1nn(C)c2c1CCN(Cc1cnn(C)c1)C2`: the cytotoxicity at 10 µM was -4.37%.

As for `CCCNC(=O)N1CCN(Cc2cc(C)no2)CC1`, the cytotoxicity at 10 µM is -1.18%.

Turning to `CCN1CCOC(CNCc2cnc(N(CC)CC)s2)C1` (configuration not stated), the cytotoxicity at 10 µM turned out to be 0.598%.

Turning to `CC(C)N1Cc2cccc(NCC(=O)N(C)C)c2C1`, the cytotoxicity at 10 µM was found to be 6.05%.

`Cc1cc(C)c(CNC(=O)NC(C)c2ccc3c(c2)CCC3)c(=O)[nH]1` (configuration not stated): the cytotoxicity at 10 µM came to 27.4%.

For `CC(C)c1nnc(CN(C)Cc2ccccc2-c2ccccc2)o1`, the cytotoxicity at 10 µM came to 5.98%.

`O=C(Nc1cccc(F)c1)C1CCCN1c1nccs1` (configuration not stated): the cytotoxicity at 10 µM is -4.72%.

With `COc1ncccc1C1CC(=O)NCc2nc3sccn3c21` (configuration not stated), the cytotoxicity at 10 µM was determined as 3.86%.

Regarding `Cc1nnc(N2C[C@H](OCC3CCCC3)[C@H]3OCCC[C@H]32)s1`, the cytotoxicity at 10 µM is 5.16%.

`Cc1cc(NCCc2nc(C)cs2)nc(-c2cccnc2)n1`: the cytotoxicity at 10 µM was 1.02%.

In the case of `COc1ccccc1CN1C[C@@H]2CN(C(C)=O)CCO[C@@H]2C1`, the cytotoxicity at 10 µM is -102%.

Consider `CCc1nnc(C(C)N2CCCN(C(=O)Oc3ccccc3)CC2)o1` (configuration not stated), for which the cytotoxicity at 10 µM worked out at 2.79%.

Turning to `O=C(Nc1ccc(OC(F)F)cc1)N1CCC(c2nnc[nH]2)CC1`, the cytotoxicity at 10 µM amounted to 7.25%.

With `CNC(=O)C1CCN(C(=O)NCc2ccc(C)n2C)CC1`, the cytotoxicity at 10 µM was -1.81%.

As to `NC(=O)C1CCN(C(=O)CCSCc2ccccc2)CC1`, the cytotoxicity at 10 µM was 4.22%.

In the case of `CNC(=O)C1CCCN(C(=O)c2ccccc2-n2cc(CN)cn2)C1` (configuration not stated), the cytotoxicity at 10 µM was -2.3%.

Turning to `Cc1nc(N2CCOCC2)nc2c1CN(CC(=O)N(C)C)CC2`, the cytotoxicity at 10 µM is -101%.

As for `CC(=O)NC1CCCN(Cc2ccc(OCc3ccccn3)cc2)C1` (configuration not stated), the cytotoxicity at 10 µM stood at 1.41%.

In the case of `CC(C)Oc1ncccc1CNC(=O)NC(C)c1cccs1` (configuration not stated), the cytotoxicity at 10 µM is -2.3%.

As for `Cc1ccc(Cc2sc(NC(=O)C(C)S(C)(=O)=O)nc2C)cc1` (configuration not stated), the cytotoxicity at 10 µM was 13.1%.

Turning to `c1cncc(-n2cnnc2CCCN2CCOCC2)c1`, the cytotoxicity at 10 µM came out at 1.5%.

For the molecule `O=C(Nc1nc2c(s1)CN(S(=O)(=O)C1CC1)CC2)c1cccc(Cl)c1`, the cytotoxicity at 10 µM turned out to be 1.55%.

As to `CN(C)c1cccc(C2CCN(C3COCC3O)CC2)n1` (configuration not stated), the cytotoxicity at 10 µM was -13.9%.

As to `CNC(=O)[C@@H]1[C@@H](c2ccccc2)CN2CCN(Cc3ccco3)C[C@H]12`, the cytotoxicity at 10 µM is -1.94%.

Consider `Cc1ccoc1C(=O)N1CCCc2c(c(=O)n(C)n2C)C1`, for which the cytotoxicity at 10 µM is 11.7%.

As to `CC(C)N(C)Cc1cc(=O)n2c(n1)CN(S(=O)(=O)C1CC1)CCC2`, the cytotoxicity at 10 µM turned out to be 0.819%.

With `CCOc1ncccc1CNC(=O)c1cccc(C)n1`, the cytotoxicity at 10 µM is -2.42%.

In the case of `CS(=O)(=O)Nc1ccn(Cc2cccc(Cl)c2)n1`, the cytotoxicity at 10 µM was 8.66%.

`Cn1c(NCC(O)c2ccc(F)cc2)c(C#N)c(=O)n(C)c1=O` (configuration not stated): the cytotoxicity at 10 µM is -7.57%.

Consider `CCCN1C(=O)[C@@H]2[C@@H](CCN2C(=O)COC)N(Cc2cccs2)C1=O`, for which the cytotoxicity at 10 µM stood at 0.121%.

Turning to `CCN(C(=O)c1ccc2nnc(C3CCN(CCOC)C3)n2c1)C(C)C` (configuration not stated), the cytotoxicity at 10 µM is -114%.

For the molecule `Cc1cc(C(=O)NCC(O)c2ccc(Cl)s2)c(C)o1` (configuration not stated), the cytotoxicity at 10 µM is -6.82%.

For the molecule `CCc1nccn1CCC(=O)N1C[C@@H]2CC[C@H]1CN(C(=O)N(C)C)C2`, the cytotoxicity at 10 µM was -14.4%.

Consider `CN(C)C[C@@H]1CN(C(=O)Cc2ccccc2)C[C@@H]1CO`, for which the cytotoxicity at 10 µM is -1.07%.

As to `O=C(O)CCCNC(=O)N1CCc2c([nH]c3ccc(Cl)cc23)C1`, the cytotoxicity at 10 µM came to 8.13%.

On to `CC1CN(c2ncccc2C(=O)Nc2cccc3c2CCCC3)CCN1` (configuration not stated), for which the cytotoxicity at 10 µM was 4.65%.

Take `CC(C)Oc1ncccc1CNC(=O)N1CCCC1c1ccsc1` (configuration not stated): the cytotoxicity at 10 µM was -8.25%.

Turning to `CC(C)C(NC(=O)Nc1cnn(CC(N)=O)c1)c1ccc(Cl)cc1` (configuration not stated), the cytotoxicity at 10 µM is 7.51%.

As to `COc1ccc(-n2nnnc2C(C)(C)Nc2ccc(C)cc2C)cc1`, the cytotoxicity at 10 µM worked out at 52.4%.

With `O=C(C1CCOCC1)N1C[C@@H]2OCCN(CCN3CCCC3)[C@@H]2C1`, the cytotoxicity at 10 µM was -3.83%.
